bCat KO growth: beta-catenin-lacking colon tumor cell growth suppression | HCT116 beta-catenin knockout viability, CellTiter-Glo, 60 h; hits give low values | viability, % at 10 µM | hit rate 1.5% among 140,000 | AID 818;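 active = viability at or under a set limit, the compound median less 4 SD, cut at about 6% in these data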;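 note: 0% = Hyamine 1622 control at 20 µM and 100% = untreated cell control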
TNAP act hiacc: activators of human TNAP at high phosphate acceptor concentration; P05186; purified TNAP, CDP-star luminescence, 1 M DEA, 30 min; hits give high values; 0 = EDTA background, 1 = DMSO-only activity; activation factor at 20 µM; 200,000 tested, under 10 active;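 active = activation factor at least 2 at 20 µM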
Target sequence (P05186 whole entry, looked up): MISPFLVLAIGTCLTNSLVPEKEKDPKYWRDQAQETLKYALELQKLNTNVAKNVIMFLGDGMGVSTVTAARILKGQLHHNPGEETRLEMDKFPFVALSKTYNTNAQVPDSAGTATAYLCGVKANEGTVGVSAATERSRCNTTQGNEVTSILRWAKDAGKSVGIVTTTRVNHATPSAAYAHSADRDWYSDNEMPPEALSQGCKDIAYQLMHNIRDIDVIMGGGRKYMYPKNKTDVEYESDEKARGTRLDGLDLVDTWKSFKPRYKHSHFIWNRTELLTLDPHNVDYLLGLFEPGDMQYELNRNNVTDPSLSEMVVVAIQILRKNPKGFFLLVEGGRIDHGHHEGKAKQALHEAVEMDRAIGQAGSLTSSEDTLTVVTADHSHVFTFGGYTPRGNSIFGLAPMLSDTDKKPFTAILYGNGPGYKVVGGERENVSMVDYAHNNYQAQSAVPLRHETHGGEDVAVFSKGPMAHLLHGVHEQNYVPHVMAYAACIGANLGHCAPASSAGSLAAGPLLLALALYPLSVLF
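Test system – human TNAP · Doses – 20 µM single point · Incubation – 30 min, room temperature · Signal – luminescent substrate turnover signal · Read-out basis – activation factor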
TNAP inh hi DEA: blocks human TNAP under high phosphate acceptor concentration; P05186; purified TNAP, CDP-star luminescence, 1 M DEA; inhibition, % at 20 µM; hit rate 0.03% among 200,000;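 active = over 50% inhibition of tissue-nonspecific alkaline phosphatase at 20 µM in the single-dose screen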;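 note: plate controls were DMSO wells for no effect and EDTA-quenched wells as full inhibition for full effect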
PTEN del growth: suppresses growth of cells with PTEN deletion. viability, % at 10 µM. hit rate 1.2% among 140,000. HCT116 PTEN-null viability, CellTiter-Glo, 60 h; hits give low values;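 active = viability at or below a set limit, 4 SD under the median of all tested compounds, cut at about 3.7% in these data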;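 note: PTEN knockout HCT116 line with beta catenin targeted HCT116 as companion control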
Lmaj promast: inhibitors of Leishmania major promastigote growth. Leishmania major promastigotes, resazurin fluorescence viability. inhibition, % at 10 µM. hit rate 9% among 200,000. AID 1063; in the data active = inhibition above about 50%;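 note: promastigotes grown with compound for 44 hours at 28 °C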
TNAP inh no acc: TNAP (human) inhibition, acceptor-free conditions | hit rate 0.26% among 200,000 | AID 1012 | purified TNAP, CDP-star luminescence, 30 min | inhibition, % at 20 µM | P05186;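 active = tissue-nonspecific alkaline phosphatase inhibition above about 50% at 20 µM in the single-dose screen, limit read from the data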;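 note: 0% = DMSO negative control and 100% = EDTA positive control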
* = called active by the depositor; · = not tested or not shown. Most compounds without a hit are left out; they make up all but 9.6% or so of the library.

SMILES | bCat KO growth | TNAP act hiacc | TNAP inh hi DEA | PTEN del growth | Lmaj promast | TNAP inh no acc
CCCc1cc(C(N)=O)c(NC(=O)c2ccoc2C)s1 | 57 | 1 | -1 | 58 | 32 | -2
O=C(C1=C[C@@H](c2ccc(Br)cc2)C[C@@H](OCc2ccc(CO)cc2)O1)N1CCN(Cc2ccc3c(c2)OCO3)CC1 | · | 1.1 | -9 | · | 56* | -12
CN(C)CCOc1ccc(C(C)(C)c2ccccc2)cc1 | · | 1.1 | -8 | · | 72* | -9
COCCN1C=C(C(=O)OC)C(c2ccccc2Cl)C(C(=O)OC)=C1 | · | 1.1 | -12 | · | 1 | -37
CCN1CCN(CCOCCOc2ccccc2-c2ccccc2)CC1 | · | 1 | -2 | · | 93* | 0
CCn1c(O)c(/C=N/N=C/c2ccccc2)c2ccc(C3=NNC(=O)CC3)cc21 | 86 | 0.8 | 20 | 78 | 89* | 1
C=C(C)COc1ccc(-c2[nH]ncc2Oc2ccccc2OC)c(O)c1 | 89 | 1 | -1 | 68 | 54* | 2
CCn1c(C)nc2cc(C(=O)N/N=C/c3ccc(OC)cc3)ccc21 | · | 1 | -5 | · | -2 | -6
CCOc1ccc(OCCC(=O)Nc2ccc(F)cc2C)cc1 | · | 1 | -2 | · | 0 | -7
COCCN1C=C(C(=O)OC)C(c2cc(Br)c(OC)c(OC)c2)C(C(=O)OC)=C1 | 95 | 1.1 | -9 | 83 | 100* | -13
COc1ccc(-n2c(Cc3cccn3C)nnc2SCC(=O)N2CCCc3ccccc32)cc1 | 76 | 1 | -3 | 71 | 63* | -12
CC(=O)Oc1c(C)cc(Cl)cc1C(=O)Nc1ccc([N+](=O)[O-])cc1Cl | 1.1* | 1 | -1 | 1.8* | 8 | -16
CN(C)S(=O)(=O)c1ccc(C(=O)Nc2nnc(-c3ccc4c(c3)CCCC4)o2)cc1 | 15 | 1.1 | -6 | 15 | 98* | -18
O=C(NC(=S)NC1CCCCCC1)c1cncc(Br)c1 | 93 | 1 | -4 | 100 | 61* | -5
Cc1ccc(NC(=O)c2cc(=O)n(Cc3ccccc3)c(=O)[nH]2)cc1C | · | 1 | -1 | · | -7 | -2
CCCCc1n(CC(=O)c2ccc(Cl)cc2)c2ccccc2[n+]1C | · | 1 | 1 | · | 36 | 4
Cc1ccc(C)c(N2CCN(c3cnn(-c4nc5ccccc5s4)c(=O)c3Cl)CC2)c1 | 57 | 1 | 5 | 50 | 32 | 2
COc1cccc(OC)c1OCCCN1CCOCC1 | 98 | 1 | 0 | 93 | 2 | -7
CC(C)(C)c1ccc(OCC(=O)NCCN2CCCC2)cc1 | 98 | 1 | -3 | 93 | 80* | -3
COc1ccc(Cc2noc(CN3CCCN(Cc4ccc(F)cc4)CC3)n2)cc1OC | · | 1 | 0 | · | 77* | -6
Cc1cc(NC(=O)CCN2CCC(C(N)=O)CC2)ccc1Br | 95 | 1.1 | -5 | 92 | 82* | -8
Cc1sc2ncnc(OCC(=O)N3CC(=O)Nc4ccccc43)c2c1C | · | 1 | -1 | · | 12 | -5
Cc1cc(C)c2c(c1)/C(=N/Nc1ccc(S(N)(=O)=O)cc1[N+](=O)[O-])CCC2 | · | 0.8 | 15 | · | 13 | 22
Cc1ccc(-c2nc(N)sc2CC(=O)OCC(=O)NCCC(C)C)cc1 | 96 | 1 | -2 | 100 | 60* | -10
Cc1ccccc1NC(=S)c1nc2ccccc2[nH]1 | 23 | 1 | -4 | 29 | 90* | -62
SMILES | bCat KO growth | TNAP act hiacc | TNAP inh hi DEA | PTEN del growth | Lmaj promast | TNAP inh no acc
CCCCCCC(=O)Nc1nc(C)c(-c2csc(Nc3ccc(Cl)cc3)n2)s1 | 58 | 1 | 0 | 45 | 52* | -4
COc1ccc(S(=O)(=O)N2CCCCC2)cc1NC(=S)Nc1ccccc1 | 93 | 1.1 | -5 | 95 | 84* | -23
O=C(O)c1ccc(N/N=C/c2cccc(F)c2)cc1 | 104 | 1.1 | -6 | 99 | 65* | 11
O=C(CCN=C1NS(=O)(=O)c2ccccc21)N1CCc2ccccc2C1 | · | 1 | -4 | · | 2 | -8
CC1=NN(c2ccc(Br)cc2)C(=O)/C1=C/c1cccs1 | 79 | 1 | -1 | 74 | 7 | 10
CCC1CCCCN1C(=S)Nc1cccc(S(=O)(=O)N(C)C)c1 (stereo unspecified) | · | 1 | -1 | · | -1 | -4
Cc1ccn2cc(-c3cccc(NC(=O)c4cccs4)c3)nc2c1 | · | 1 | 2 | · | 5 | -13
O=C(CSc1ncnc2c1cnn2-c1ccccc1)Nc1ccc2c(c1)OCO2 | 96 | 1 | 4 | 103 | 4 | 4
Cn1c(N/N=C/c2c[nH]c3ccccc23)nc2ccccc21 | 1.5* | 1 | -1 | 0.9* | 101* | -13
CN(C)S(=O)(=O)c1ccc(N2CCCC2)c(C(=O)Nc2nc(-c3cc(F)ccc3F)cs2)c1 | 77 | 1 | -1 | 51 | 84* | -4
Cc1cc(C)c(OCCN2C(=O)NC(C)(C)C2=O)c(Cl)c1 | 86 | 1 | -1 | 97 | 8 | -2
Oc1cccc2cc3cccc(O)c3c(O)c12 | · | 1 | 5 | · | -1 | -12
Cc1cccc(C)c1NC(=O)CSc1nnc(-c2cccnc2)o1 | · | 1 | -2 | · | -7 | -8
COc1ccc(C(=O)Nc2cccc(-c3nnc(-c4ccco4)o3)c2)cc1 | 54 | 1 | -4 | 41 | 9 | -9
CC(=O)c1ccccc1OCCCN1CCCCC1 | 94 | 1 | -4 | 102 | 90* | -12
O=C1OCC(CO)(CO)N=C1NNc1ccc(Cl)c(Cl)c1 | 85 | 1 | -5 | 79 | 100* | 0
C=CCc1c(C)nc(SC)nc1Nc1ccc(C(C)=O)cc1 | 76 | 1 | -2 | 79 | 71* | -8
CCc1ccc(-n2c(Cc3ccccc3)n[nH]c2=S)cc1 | · | 1 | 2 | · | -7 | -69
CCc1ccc(/C=C(\C)C(=O)c2c(C)cc(C)[nH]c2=O)cc1 | · | 1 | 1 | · | 14 | -13
CN1CCN(Cc2cc(COCc3ccccc3)c3cccnc3c2O)CC1 | 1.1* | 1.1 | -7 | 0.8* | 100* | -11
O=[N+]([O-])c1ccc(NC(=S)NCCc2ccccc2)cc1 | 6 | 1.1 | -6 | 4 | 74* | 5
Cc1c(C(=O)Nc2ccc3c4c(cccc24)CC3)cccc1[N+](=O)[O-] | 63 | 0.9 | 5 | 58 | -2 | 0
CCOc1ccccc1NC(=O)c1cccc(S(=O)(=O)N(Cc2ccccc2)c2ccccc2OC)c1 | 78 | 1.1 | -5 | 78 | 86* | -10
NS(=O)(=O)c1ccc(CNC(=O)c2cc(-c3ccccn3)nc3ccc(Cl)cc23)cc1 | · | 1 | -3 | · | 3 | -8

Bioassay records as filed in PubChem BioAssay.
